Source: ChEMBL document CHEMBL1155077, “Kinesin spindle protein (KSP) inhibitors. 9. Discovery of (2S)-4-(2,5-difluorophenyl)-n-[(3R,4S)-3-fluoro-1-methylpiperidin-4-yl]-2-(hydroxymethyl)-N-methyl-2-phenyl-2,5-dihydro-1H-pyrrole-1-carboxamide (MK-0731) for the treatment of taxane-refractory cancer” (J Med Chem, 2008)

Tests used:
[1] = Inhibition of human KSP
[2] = Dissociation constant, pKa by Sirius GLpKa titrator; assay type: physicochemical
How it was run: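 Potentiometric pKa measured on a Sirius GLpKa titrator; mean of n = 3 determinations unless marked as a single determination.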

A2780 [3] = experiment: Induction of mitotic arrest in human A2780 cells expressing MDR1 after 16 hrs; assay type: functional, cell-based; details: A2780, 16 h
[4] = Inhibition of human KSP in presence of 30% mouse serum
How it was run: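 KSP ATPase assay as the primary one (0.25 nM KSP motor domain, microtubules, 1 mM ATP, pH 6.8, 3 h at RT, quinaldine red phosphate read-out), run with 30% mouse serum dialysed against reaction buffer (12-14 kDa cutoff). Mean of at least 3 experiments unless noted.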

A2780 [5] = experiment: Induction of mitotic arrest in human A2780 cells […] clr:NU/NU-nuBR mouse assessed as minimum plasma concentration required to induce maximum mitotic arrest after 22 hrs; assay type: functional
[6] = biological target: Voltage-gated inwardly rectifying potassium channel KCNH2 (Homo sapiens, UniProt Q12809)
[7] = Ratio of IC50 for induction of mitotic arrest in human […] to IC50 for induction of mitotic arrest in […] human KB-V-1 cells; assay type: functional
How it was run: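 Phospho-nucleolin mitotic-arrest assay in parental KB-3-1 and MDR1-overexpressing KB-V-1 cells (>500-fold higher MDR1 mRNA). Cells were treated in triplicate for 16 h across 10 000 to 0.1 nM (11-point, half-log series; 0.1% DMSO final). Total nucleolin was bead-captured from lysates and phospho-nucleolin detected by TG3 antibody plus a ruthenium-labelled secondary. Ratio = IC50 (KB-V-1) / IC50 (KB-3-1).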

Rattus norvegicus [8] = experiment: AUC in rat at 1 mg/kg, iv; assay type: ADME, organism-based, Plasma; set-up: dose 1 mg/kg, route intravenous; details: in vivo
Rattus norvegicus [9] = experiment: AUC in rat at 4 mg/kg, iv; assay type: ADME, organism-based, Plasma; set-up: dose 4 mg/kg, route intravenous; details: in vivo
Rattus norvegicus [10] = experiment: AUC in rat at 12 mg/kg, iv; assay type: ADME, organism-based, Plasma; set-up: dose 12 mg/kg, route intravenous; details: in vivo

Voltage-gated inwardly rectifying potassium channel KCNH2, sequence (Q12809 whole entry): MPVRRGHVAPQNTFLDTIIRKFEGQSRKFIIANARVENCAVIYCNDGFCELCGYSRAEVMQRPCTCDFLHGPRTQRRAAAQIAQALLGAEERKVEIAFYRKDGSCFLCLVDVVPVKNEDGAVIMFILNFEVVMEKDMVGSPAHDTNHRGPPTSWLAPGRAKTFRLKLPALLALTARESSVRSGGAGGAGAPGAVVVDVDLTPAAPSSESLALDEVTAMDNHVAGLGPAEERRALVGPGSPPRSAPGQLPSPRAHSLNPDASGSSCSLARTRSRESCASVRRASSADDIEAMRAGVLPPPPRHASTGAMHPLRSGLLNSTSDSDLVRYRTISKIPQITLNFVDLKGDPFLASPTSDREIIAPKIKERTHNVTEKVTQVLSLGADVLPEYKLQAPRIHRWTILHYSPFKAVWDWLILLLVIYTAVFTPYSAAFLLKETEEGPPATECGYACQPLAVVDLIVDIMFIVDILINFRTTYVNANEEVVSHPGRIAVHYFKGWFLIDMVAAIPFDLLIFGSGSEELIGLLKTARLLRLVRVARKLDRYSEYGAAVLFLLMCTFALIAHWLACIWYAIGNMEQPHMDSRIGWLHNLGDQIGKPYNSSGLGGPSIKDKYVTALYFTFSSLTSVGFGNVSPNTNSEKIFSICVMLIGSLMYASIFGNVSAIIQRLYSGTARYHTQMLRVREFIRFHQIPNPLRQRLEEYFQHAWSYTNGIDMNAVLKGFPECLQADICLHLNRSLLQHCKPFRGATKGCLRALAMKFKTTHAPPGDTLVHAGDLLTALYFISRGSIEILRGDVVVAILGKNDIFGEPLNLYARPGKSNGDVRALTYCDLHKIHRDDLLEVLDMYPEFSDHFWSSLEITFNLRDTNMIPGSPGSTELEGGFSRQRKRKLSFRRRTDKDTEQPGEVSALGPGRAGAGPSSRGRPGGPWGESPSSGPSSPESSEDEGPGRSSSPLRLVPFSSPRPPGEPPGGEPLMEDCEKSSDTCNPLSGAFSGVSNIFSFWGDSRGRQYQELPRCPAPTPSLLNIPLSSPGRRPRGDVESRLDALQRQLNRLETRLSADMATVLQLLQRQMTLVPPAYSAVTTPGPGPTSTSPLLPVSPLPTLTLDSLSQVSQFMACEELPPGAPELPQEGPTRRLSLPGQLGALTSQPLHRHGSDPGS

| SMILES | IC50 [1] [nM] | pKa [2] | EC50 (A2780 [3]) [nM] | EC90 (A2780 [5]) [nM] | also measured |
| --- | --- | --- | --- | --- | --- |
| CN(C)C(=O)N1CC(c2cc(F)ccc2F)=C[C@@]1(CC[C@@H](N)C(F)F)c1ccccc1 | 5 |  | 22.5 | 1425 | IC50 [4]: 84.2 nM; IC50 [6]: 15900 nM |
| CC(=O)O[C@H]1C(=O)[C@@]2(C)[C@H]([C@H](OC(=O)c3ccccc3)[C@]3(O)C[C@H](OC(=O)[C@H](O)[C@@H](NC(=O)c4ccccc4)c4ccccc4)C(C)=C1C3(C)C)[C@]1(OC(C)=O)CO[C@@H]1C[C@@H]2O [PACLITAXEL] | 0.5 |  | > 10000 |  |  |
| CN1CCC(N(C)C(=O)N2CC(c3cc(F)ccc3F)=C[C@H]2c2ccccc2)CC1 | 4 |  |  | 400 |  |
| CN1CC[C@H](N(C)C(=O)N2CC(c3cc(F)ccc3F)=C[C@@]2(CO)c2ccccc2)[C@@H](F)C1 | 11.5 | 6.6 | 16.5 |  | Ratio [7]: 2.4; IC50 [6]: 36900 nM |
| CN(C)C(=O)N1CC(c2cc(F)ccc2F)=C[C@@]1(CO)c1ccccc1 | 78 |  |  |  |  |

The next lines start with results.

| IC50 [1] [nM] | pKa [2] | EC50 (A2780 [3]) [nM] | EC90 (A2780 [5]) [nM] | SMILES | also measured |
| --- | --- | --- | --- | --- | --- |
| 5.1 | 9.1 |  |  | CN(C(=O)N1CC(c2cc(F)ccc2F)=C[C@@]1(CO)c1ccccc1)C1CCN(CC2CC2)CC1 |  |
| 5.9 | 7.5 |  |  | CN(C(=O)N1CC(c2cc(F)ccc2F)=C[C@@]1(CO)c1ccccc1)C1CCN(C2CC2)CC1 |  |
| 6.2 | 8.8 | 5.6 | 125 | CN1CCC(N(C)C(=O)N2CC(c3cc(F)ccc3F)=C[C@@]2(CO)c2ccccc2)CC1 | IC50 [4]: 29.1 nM |
| 13.3 |  | 13.8 |  | CN1CC[C@@H](N(C)C(=O)N2CC(c3cc(F)ccc3F)=C[C@@]2(CO)c2ccccc2)[C@@H](F)C1 | Ratio [7]: 4.8 |
| 7.4 | 9.8 |  |  | CN(C(=O)N1CC(c2cc(F)ccc2F)=C[C@@]1(CO)c1ccccc1)C1CCNCC1 |  |
| 34.1 | 4.9 |  |  | CN(C(=O)N1CC(c2cc(F)ccc2F)=C[C@@]1(CO)c1ccccc1)C1CCN(CC(F)F)CC1 |  |
| 5 | 7.6 | 4.8 | 100 | CN(C(=O)N1CC(c2cc(F)ccc2F)=C[C@@]1(CO)c1ccccc1)C1CCN(CCF)CC1 | IC50 [4]: 38.8 nM; AUC (Rattus norvegicus [8]): 0.5 µM·h; AUC (Rattus norvegicus [9]): 2.5 µM·h; AUC (Rattus norvegicus [10]): 9.5 µM·h |
| 11.9 |  | 37.6 |  | CN1CC[C@@H](N(C)C(=O)N2CC(c3cc(F)ccc3F)=C[C@@]2(CO)c2ccccc2)[C@H](F)C1 | Ratio [7]: 2.9 |
